These results are taken from ChEMBL document CHEMBL4673248, “Discovery and Characterization of BAY 1214784, an Orally Available Spiroindoline Derivative Acting as a Potent and Selective Antagonist of the Human Gonadotropin-Releasing Hormone Receptor as Proven in a First-In-Human Study in Postmenopausal Women” (J Med Chem, 2020).

Series [1] deals with T1, Gonadotropin-releasing hormone receptor (Rattus norvegicus, UniProt P30969).
T1 sequence (P30969 whole entry): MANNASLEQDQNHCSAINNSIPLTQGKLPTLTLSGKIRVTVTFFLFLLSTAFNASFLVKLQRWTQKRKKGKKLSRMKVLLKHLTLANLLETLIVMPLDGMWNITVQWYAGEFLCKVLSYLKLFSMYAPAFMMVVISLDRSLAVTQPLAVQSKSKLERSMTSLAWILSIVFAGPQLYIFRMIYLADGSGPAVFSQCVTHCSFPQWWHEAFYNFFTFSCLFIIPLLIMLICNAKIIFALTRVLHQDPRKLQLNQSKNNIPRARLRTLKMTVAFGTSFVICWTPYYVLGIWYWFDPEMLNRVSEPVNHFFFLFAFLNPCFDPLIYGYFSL
Description: Antagonist activity at rat GnRH receptor expressed in CHO-K1 cells assessed as inhibition of buserelin-induced response preincubated for 20 mins followed by buserelin addition and measured after 60 mins by TR-FRET assay. In kind it is cell-based. In short, it runs like this: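 Frozen rat-receptor cells: thawed, seeded overnight in serum-containing Ham's F12, Accutase-harvested, resuspended in serum-free medium with IP1-d2, 1 h at 37 °C. 1.0 × 10^4 cells/well, 20 min compound preincubation at rt, then 1× EC80 LHRH or buserelin in HEPES stimulation buffer pH 7.4 for 60 min at 37 °C. Tb-anti-IP1 lysis (1:38), HTRF read 60 min later.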
Background: Time-resolved FRET reads energy transfer from a long-lived donor to a nearby acceptor.

The target in series [2] is T2, Gonadotropin-releasing hormone receptor (Homo sapiens, UniProt P30968).
T2 sequence (P30968 whole entry): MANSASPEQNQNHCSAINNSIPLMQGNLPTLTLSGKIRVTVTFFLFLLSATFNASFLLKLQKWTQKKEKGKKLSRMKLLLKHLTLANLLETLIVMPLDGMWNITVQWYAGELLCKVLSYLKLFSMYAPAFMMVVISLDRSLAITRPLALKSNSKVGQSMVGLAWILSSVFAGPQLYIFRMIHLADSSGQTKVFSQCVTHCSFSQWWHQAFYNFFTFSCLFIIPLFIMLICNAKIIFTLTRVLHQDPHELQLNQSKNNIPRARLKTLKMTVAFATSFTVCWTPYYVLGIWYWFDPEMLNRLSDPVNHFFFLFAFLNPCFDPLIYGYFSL
Nature of the series: Inhibition of Tag-lite green-labeled agonist binding to terbium fluorophore-labeled human N-terminal SNAP-tag GnRh receptor expressed in HEK293 cells assessed as equilibrium dissociation constant by TR-FRET assay. Type of series: cell-based.

Series [3] can be described thus: Antagonist activity at cynomolgus monkey GnRH receptor expressed in CHO-K1 cells assessed as inhibition of buserelin-induced response preincubated for 20 mins followed by buserelin addition and measured after 60 mins by TR-FRET assay. The settings on record: Macaca fascicularis. In kind it is cell-based. The procedure, abridged: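 Frozen CHO-K1 cells expressing cynomolgus receptor: thawed, 1 h recovery at 37 °C with IP1-d2 tracer. 5000 cells/well in Ham's F12, 20 min preincubation with compound at rt. Buserelin added at 1× EC80 in HEPES stimulation buffer pH 7.4 with LiCl, 60 min at 37 °C. Lysis with Tb-anti-IP1 antibody (1:20), HTRF IP1 read after 60 min. Duplicates, up to 11 concentrations.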

Series [4] is described as follows: Lipophilicity, log D of the compound in pH 7.5 MeCN/H2O solution by reversed-phase HPLC analysis. Type of series: physicochemical. The procedure, abridged: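 Indirect reversed-phase HPLC at pH 7.5, calibrated with n-alkan-2-ones C3–C16. Compounds applied as 0.67 mM DMSO stocks in MeCN/H2O (1:1).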
Series [5] deals with Voltage-gated inwardly rectifying potassium channel KCNH2 (Homo sapiens, UniProt Q12809). Description: Inhibition of human ERG expressed in HEK293 cells assessed as reduction in channel inward tail current by whole cell voltage clamp assay. Type of series: cell-based.
Series [6] in a line: Clearance in rat liver microsomes at 1 uM measured upto 60 mins in presence of NADP generating system by LC-MS/MS analysis. In kind it is ADME, Microsome. As to conditions: 1 h. In general terms: Microsomes from liver hold many membrane-bound enzymes, among them those of drug oxidation.
The nature of series [7]: Maximum oral bioavailability in human liver microsomes based well stirred liver model at 1 uM measured after 2 to 60 mins in presence of NADP generating system by LC-MS/MS analysis. Type of series: ADME, Microsome. The settings on record: time 2-60 min, read-out: Fmax. In short, it runs like this:
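Human liver microsomes at 0.5 mg/mL in 100 mM phosphate pH 7.4, 37 °C, G6P/NADP/G6PDH cofactor mix. Compound 1 µM, sampled at 2, 8, 16, 30, 45 and 60 min into cold MeOH, LC-MS/MS. Half-life to intrinsic clearance. Fmax from well-stirred model with liver blood flow 1.32 L/h/kg.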

Series [8] can be described thus: Chemical stability of compound at pH 1 to 10 measured up to 24 hrs by UV-HPLC analysis. In kind it is physicochemical. As to conditions: buffer, pH 1, 24 h. In short, it runs like this: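 10 mM DMSO stock diluted in MeCN, then into pH 1, 7 or 10 buffer. Held at 37 °C, HPLC-UV injections at 0, 1, 2 and 24 h. Recovery given as peak area relative to time zero.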

Series [9] in a line: Maximum oral bioavailability in dog hepatocytes. In kind it is ADME, Canis lupus familiaris, Hepatocyte. As to conditions: read-out: Fmax.
Series [10] can be described thus: Maximum oral bioavailability in cynomolgus monkey hepatocytes. In kind it is ADME, Macaca fascicularis, Hepatocyte. As to conditions: read-out: Fmax.
Series [11] in a line: Toxicity in postmenopausal woman at 5 to 450 mg, po administered as single dose using SMEDDS formulation. As to conditions: human, in vivo.
A further series has as its target T3, Cytochrome P450 2C8 (Homo sapiens, UniProt P10632).
T3 sequence (P10632 whole entry): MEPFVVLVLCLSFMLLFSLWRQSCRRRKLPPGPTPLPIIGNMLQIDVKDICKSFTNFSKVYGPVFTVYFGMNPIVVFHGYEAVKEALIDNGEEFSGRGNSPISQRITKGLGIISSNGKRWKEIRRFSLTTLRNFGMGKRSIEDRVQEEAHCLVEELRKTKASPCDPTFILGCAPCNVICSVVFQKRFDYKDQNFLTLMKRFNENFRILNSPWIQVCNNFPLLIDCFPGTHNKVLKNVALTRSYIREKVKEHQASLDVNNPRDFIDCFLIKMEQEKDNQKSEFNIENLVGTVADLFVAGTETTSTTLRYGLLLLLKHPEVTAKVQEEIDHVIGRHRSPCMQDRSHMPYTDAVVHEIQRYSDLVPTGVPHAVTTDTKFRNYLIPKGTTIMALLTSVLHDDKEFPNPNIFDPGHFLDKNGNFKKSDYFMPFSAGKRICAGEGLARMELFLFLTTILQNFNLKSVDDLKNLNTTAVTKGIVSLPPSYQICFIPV
Nature of the series: Inhibition of CYP2C8 in human liver microsomes using amodiaquine as substrate by LC-MS/MS analysis. In kind it is ADME.

Series [12] can be described thus: Clearance in cynomolgus monkey hepatocytes. In kind it is ADME, cell-based, Macaca fascicularis, Hepatocyte.
Series [13] can be described thus: Apparent permeability across basolateral to apical side in human Caco2 cells at 2 uM measured after 2 hrs by LC-MS/MS analysis. In kind it is ADME, cell-based. The settings on record: Caco-2. In short, it runs like this: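 Caco-2 monolayers grown 15 d, integrity checked by TEER. Compound 2 µM added apical or basolateral in FCS-free HEPES carbonate buffer pH 7.2, incubated 2 h at 37 °C. Both compartments sampled before and after, analysed by LC-MS/MS after MeOH precipitation. Papp computed from receiver peak area, surface area and time. Efflux ratio taken as Papp B–A/Papp A–B.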

Series [14] can be described thus: Maximum oral bioavailability in human hepatocytes. In kind it is ADME, Hepatocyte. The settings on record: read-out: Fmax.
A short description of series [15]: Fraction unbound in human plasma. Type of series: ADME, cell-free.
Series [16] is described as follows: Maximum oral bioavailability in dog liver microsomes based well stirred liver model. In kind it is ADME, Canis lupus familiaris, Microsome. The settings on record: read-out: Fmax.
A short description of series [17]: Clearance in human hepatocytes. Type of series: ADME, cell-based, Hepatocyte.

Chain of Voltage-gated inwardly rectifying potassium channel KCNH2 (Q12809 whole entry): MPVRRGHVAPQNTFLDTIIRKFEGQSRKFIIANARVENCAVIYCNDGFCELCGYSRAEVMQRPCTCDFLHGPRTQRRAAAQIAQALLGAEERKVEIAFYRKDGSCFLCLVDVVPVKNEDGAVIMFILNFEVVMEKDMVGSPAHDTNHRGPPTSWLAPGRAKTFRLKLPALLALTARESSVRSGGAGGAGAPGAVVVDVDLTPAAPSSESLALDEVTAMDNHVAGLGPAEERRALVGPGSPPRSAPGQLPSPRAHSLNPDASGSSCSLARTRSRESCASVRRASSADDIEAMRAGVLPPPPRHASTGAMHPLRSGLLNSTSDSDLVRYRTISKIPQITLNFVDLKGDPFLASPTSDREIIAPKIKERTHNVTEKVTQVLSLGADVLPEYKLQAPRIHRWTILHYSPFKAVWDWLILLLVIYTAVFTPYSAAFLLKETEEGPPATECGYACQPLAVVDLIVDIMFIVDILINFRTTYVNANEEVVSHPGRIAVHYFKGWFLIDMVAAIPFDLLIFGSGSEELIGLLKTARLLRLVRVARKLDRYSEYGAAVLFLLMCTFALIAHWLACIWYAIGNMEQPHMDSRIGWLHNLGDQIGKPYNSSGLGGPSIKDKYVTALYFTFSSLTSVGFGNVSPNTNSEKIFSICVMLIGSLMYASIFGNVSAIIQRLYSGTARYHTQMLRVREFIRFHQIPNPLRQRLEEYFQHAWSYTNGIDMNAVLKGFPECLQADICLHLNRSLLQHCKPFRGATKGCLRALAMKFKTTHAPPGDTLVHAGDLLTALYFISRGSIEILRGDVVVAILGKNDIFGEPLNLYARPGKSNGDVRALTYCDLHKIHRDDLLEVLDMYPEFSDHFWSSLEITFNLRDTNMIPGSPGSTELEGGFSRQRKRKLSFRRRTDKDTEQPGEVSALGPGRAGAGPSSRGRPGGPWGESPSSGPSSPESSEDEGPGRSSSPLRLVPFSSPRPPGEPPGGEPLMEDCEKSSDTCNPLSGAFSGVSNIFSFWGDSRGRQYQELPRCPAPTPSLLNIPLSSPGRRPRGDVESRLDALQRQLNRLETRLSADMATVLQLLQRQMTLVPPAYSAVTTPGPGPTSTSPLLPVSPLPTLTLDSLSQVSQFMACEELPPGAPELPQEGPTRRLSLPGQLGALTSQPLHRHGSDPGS

Broadly, the IC50 is the point on the concentration scale where inhibition reaches its midpoint. The term Kd denotes the concentration at which binding is half-saturated. Broadly, the chromatographic logD is lipophilicity estimated from chromatographic retention. The term Papp B→A denotes how fast a substance crosses the layer from the basolateral side. One may read the fraction unbound as free concentration divided by total concentration. In the case of `O=C(NCc1ncc(C(F)(F)F)cc1Cl)c1ccc2c(c1)C1(CCS(=O)(=O)CC1)[C@H](C1CC1)N2S(=O)(=O)c1ccc(F)cc1` [BAY-784], the IC50 in series [1] was 24 nM; in [3] it was 35 nM; in series [5], greater than 10000 nM; against Cytochrome P450 2C8 it was 1000 nM. Moreover, the dissociation constant Kd in series [2] stood at 5.52 nM. In series [4], this compound registered a chromatographic logD of 3.6. Moreover, the CLH in [6] worked out at 6.33 mL/min/kg; in [12], 11.8 mL/min/kg; in series [17], 1.7 mL/min/kg. Also, the Fh at 1 µM in series [7] was 100%. Moreover, the Stabilty entry in series [8] is “Stable”. Also, the Fh in series [9] is 65%; in series [10], 72%; in [14], 93%; in series [16] it was 85%. Further, the Activity entry in series [11] was “Non-Toxic”. The apparent permeability from basolateral to apical (Papp B→A) at 2 h, 2 µM in series [13] was found to be 12.9 ×10⁻⁶ cm/s. Moreover, in [15], the fraction unbound was found to be 0.014.
